Screening results: PubChem, SRMLSC
The sample as a whole holds a higher share of hits than the screen did.
HCT116 bCat-KO = primary screen for growth suppressors in beta-catenin knockout HCT116 cells (colon tumor, human). AID 818, 2007. 140,000 tested, 1.5% active. viability, % at 10 µM. HCT116 beta-catenin knockout viability, CellTiter-Glo, 60 h; stronger effect = lower value;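 active = viability at or under a set limit, the compound median less 4 SD, cut at about 6% in these data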
H69AR inhibit = proliferation blockers of H69AR lung cancer cells, primary screen, cell-based, human, 86K library. H69AR lung tumor viability, ATP luminescence, 72 h; stronger effect = lower value. viability, % at 10 µM. 85,000 tested, 6% active. AID 598, 2007;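 active = viability at or below 40%; inactive = viability above 40%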;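 note: multidrug resistant small cell line overexpressing MRP-1 efflux transporter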
Lung fibro prol = antiproliferative effect on LL 47 fibroblasts – human, LL 47 cells, CellTiter-Glo luminescence, primary screen; viability, % at 10 µM; 85,000 tested, 1.1% active; LL 47 human lung fibroblast viability, ATP luminescence; stronger effect = lower value;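 active = viability at or below 50% in the single dose screen; inactive = viability above 50%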;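 note: compound exposure lasted 72 h before the ATP readout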
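Material: Human LL 47 lung fibroblast cells | Input: 1,150 cells/well | Buffer or medium: IMEM plus 15% FBS | Compound dosing: 0.1% DMSO in all compound wells | Times: Overnight cell rest, 72 h compound treatment at 37 °C | Signal: CellTiter-Glo luminescence measuring cellular ATP | Measure: % viability versus median cells-only luminescence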
HUVEC prolif 384 = inhibitors of HUVEC proliferation, primary screen, cell-based, 384-well. CellTiter-Glo luminescence, 72 h; stronger effect = lower value. viability, % at 10 µM (by protocol). 86,000 tested, 1.1% active. AID 648, 2007;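 active = viability at or below 30%; inactive = viability above 30%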
PTEN del growth = growth suppression of PTEN-null HCT116, primary screen, cell-based, CellTiter-Glo. HCT116 PTEN-null viability, 60 h; stronger effect = lower value. viability, % at 10 µM. 140,000 tested, 1.2% active;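 active = viability at or below a set limit, 4 SD under the median of all tested compounds, cut at about 3.7% in these data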;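 note: PTEN knockout HCT116 line with beta catenin targeted HCT116 as companion control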
A number is an active result; . = inactive; / = no result shown.

SMILES	HCT116 bCat-KO	H69AR inhibit	Lung fibro prol	HUVEC prolif 384	PTEN del growth
O=c1[nH]c2cc3c(cc2cc1CN(CC1CCCO1)S(=O)(=O)c1ccc(Cl)cc1)OCCO3 (configuration not stated)	.	12	.	.	.
COc1ccccc1C(=O)Nc1cc2cc(Br)ccc2oc1=O	.	.	.	.	.
CC1=CC(C)=Nc2ccccc2N1	.	.	.	.	.
Cc1nn(CC(O)Cn2c3c(c4ccccc42)CCN(C)C3=O)c(C)c1Br (configuration not stated)	.	38	.	.	.
COc1ccc(Nc2oc(-c3ccc(Cl)cc3)nc2C#N)cc1	.	24.6	39.4	.	.
CC1(C)Cc2c(C#N)c(NCc3ccco3)nc(-c3ccco3)c2CO1	.	20	.	.	.
c1ccc(Cn2c(CNc3nc4ccccc4n3CCN3CCCCC3)nc3ccccc32)cc1	.	9.6	.	15	.
O=C(c1cc(-c2ccncc2)nc2ccc(Br)cc12)N1CCN(c2ccccn2)CC1	.	22	.	.	.
Oc1c(N=Nc2ccccn2)ccc2ccccc12	1.8	/	/	/	2.0
Cc1ccc2nc(NC(=O)CSc3ncnc4c3oc3ccccc34)sc2c1	.	26.3	.	.	.
Cc1onc(-c2ccccc2Cl)c1C(=O)N1CCN(c2ccccc2)CC1	.	19.7	.	.	.
Cc1cc(C)cc(NS(=O)(=O)c2ccc(NC(=O)C3CCCCC3C(=O)O)cc2)c1 (configuration not stated)	.	/	/	/	.
CCOC(=O)c1c(C)[nH]c(C)c1C(=O)CSc1nnc(-c2ccc(OC(F)F)cc2)o1	.	.	.	.	.
O=c1cc(CN2CCN(C/C=C/c3ccccc3)CC2)c2cc(O)ccc2o1	.	39	.	.	.
COc1ccc2cc(CN(CC3COCCO3)S(=O)(=O)c3c(C)cc(C)cc3C)c(=O)[nH]c2c1 (configuration not stated)	.	/	/	/	.
COc1ccc([N+](=O)[O-])cc1COc1cc(C)cc2oc(=O)cc(-c3ccccc3)c12	.	/	/	/	.
Cc1cccc(NC(=O)CSc2ncnc3c2oc2ccccc23)c1	.	30.2	.	.	.
CCCn1c(SCc2cc(=O)[nH]c3ccccc23)nc2c1c(=O)n(C)c(=O)n2C	/	.	.	.	/
CC(C(=O)NC(=O)NCc1ccccc1)N1C(=O)c2ccccc2C1=O (configuration not stated)	0.9	.	.	.	0.9
COc1cc2c(O)c3c(c(-c4ccc5c(c4)OCO5)c2cc1OC)C(=O)OC3	2.5	3.6	11	2.6	2.6
COCCn1nnnc1C(c1cc2cc(OC)ccc2[nH]c1=O)N1CCC(Cc2ccccc2)CC1 (configuration not stated)	3.0	3.8	.	.	2.7
c1ccc(CNc2ncnc3c2cnn3Cc2ccccc2)cc1	.	26.2	.	.	.
CCN(CC)c1ccc(/C=c2\sc3nnc(-c4ccccc4Cl)n3c2=O)cc1	.	.	.	.	.
CCOC(=O)C(C)CC(C)C(=O)N1CCOCCOCCN(C(=O)C(C)CC(C)C(=O)OCC)CCOCC1 (configuration not stated)	.	.	.	.	.
CCc1ccc2oc(=O)cc(CN3CCN(c4ccc(F)cc4)CC3)c2c1	.	37	26	.	.
SMILES	HCT116 bCat-KO	H69AR inhibit	Lung fibro prol	HUVEC prolif 384	PTEN del growth
Cc1ccc(N2CCN(CCc3nc4cc(NC(=O)c5ccco5)ccc4n3C)CC2)cc1	.	6.6	.	.	.
O=C(CC(O)(c1ccccc1)C(F)(F)C(F)F)c1cccs1 (configuration not stated)	.	.	.	.	.
CCOC(=O)c1c(C)[nH]c(C2=NNC(=Nc3cccc(Cl)c3)SC2)c1C	2.8	/	/	/	2.1
Cc1ccc(-n2c(Cl)c(Cl)nc(Cl)c2=O)cc1	4.9	/	/	/	2.5
COc1ccc(OC)c(C(C)NC(=O)c2ccco2)c1 (configuration not stated)	.	21.9	.	.	.
O=C(c1cc(-c2cccs2)nc2ccccc12)N1CCN(S(=O)(=O)c2ccccc2)CC1	.	.	.	.	.
CCOc1ccc(NC(=O)c2ccncc2)cc1	.	.	.	.	.
CN1CC(c2ccc(Cl)c(Cl)c2)[C@@]2(COc3ccccc3C2=O)[C@@]12C(=O)Nc1ccccc12 (some centres not stated)	4.7	/	/	/	2.9
CCN(CC)c1ccc2c(Cl)c(Br)c(=O)oc2c1	.	11.9	33.9	.	.
O=C(CC1c2ccccc2Oc2ccccc21)N1CCN(c2ccccn2)CC1	.	38	.	.	.
N#Cc1c(NCCN)nc(-c2ccco2)c2c1CCCC2	.	7.1	41	.	.
O=C(Nc1ccc(CN2CCOCC2)cc1)c1ccc(-c2ccc(Br)cc2)o1	.	19.0	.	.	.
Cc1ccc(C)c(OCC(=O)Nc2ccc3c(c2)OCO3)c1C	.	21	.	.	.
CC1CCN(CCOc2ccc(Cl)c(Cl)c2)CC1	.	/	/	/	.
Cc1ccccc1Cn1c(=O)c2c(nc3n2CCN3Cc2ccco2)n(C)c1=O	/	.	.	.	/
CCN1CCN(CCCOc2ccc(-c3ccccc3)cc2)CC1	1.8	18.6	.	.	2.0
Cc1cc(NC(=O)CSc2nc(CC(C)(C)C)nc3c2c(=O)n(C)c(=O)n3C)no1	.	.	.	.	.
Cc1cc(Nc2ccccc2)nc(NCc2ccccc2)n1	.	/	/	/	.
COc1ccc(-c2cc(C#N)nc(Oc3ccc(Cl)cc3)n2)cc1	.	/	/	/	.
CCc1cccc(NC(=O)Cc2ccc(OC)c(OC)c2)c1	.	/	/	/	.
CCOC(=O)CC(=O)CSc1[nH]c(=O)cc(C)c1C#N	.	.	.	.	.
CC(C)(C)n1nc2c(c1NC(=O)c1cccc(C(F)(F)F)c1)CS(=O)C2 (configuration not stated)	.	.	.	.	.
COC(=O)c1ccccc1NC(=O)c1ccc(-c2cccc(Cl)c2)o1	.	12.3	.	.	.
Cc1ccc2nc(-c3sc4nc(C)cc(C)c4c3N)[nH]c2c1	.	15.0	.	.	.
Cc1ccc2nc(-c3ccccn3)cc(C(=O)N3CCN(c4ncccn4)CC3)c2c1	.	.	.	.	.
SMILES	HCT116 bCat-KO	H69AR inhibit	Lung fibro prol	HUVEC prolif 384	PTEN del growth
Cn1cc(NC(=O)c2cc(NC(=O)c3cc(NC=O)cn3C)cn2C)cc1C(=O)NCCC(=N)N	/	.	.	.	/
O=C(COC(=O)C1CC2C=CC1C2)NCc1ccccc1Cl (configuration not stated)	.	/	/	/	.
CCN(CC)c1ccc(/C=c2/sc3nnc(-c4ccccc4C)n3c2=O)cc1	.	20	.	.	.
Cc1[nH]c2ccccc2c1C(O)CN1CCN(c2cccc(C(F)(F)F)c2)CC1 (configuration not stated)	.	1.3	43	2.4	.
Cc1ccc(/C=C/C(=O)c2ccccc2)cc1	0.9	.	48.7	.	0.4
CCOC(=O)c1csc(NC(=O)CSc2nnnn2-c2ccc(OC)cc2)n1	.	/	/	/	.
COc1cc(C(=O)CCN2CCC(c3ccccc3)C2)cc(OC)c1OC (configuration not stated)	.	/	/	/	.
c1ccc(-c2noc(-c3cccc4ccccc34)n2)nc1	.	38	.	.	.
